Measured values taken from ChEMBL document CHEMBL4706541, “Design and synthesis of 1H-indazole-3-carboxamide derivatives as potent and selective PAK1 inhibitors with anti-tumour migration and invasion activities” (Eur J Med Chem, 2020).
pIC50: −log10 of the molar value.

Tests used:
[1] = biological target: Voltage-gated inwardly rectifying potassium channel KCNH2 (Homo sapiens, UniProt Q12809); experiment: Inhibition of human ERG
MDA-MB-231 = experiment: Antiproliferative activity against human MDA-MB-231 cells assessed as growth inhibition at 1 uM after 72 hrs by Cell Titer-Glo assay relative to control; assay type: functional; conditions: read-out: GI
Method in brief: (§1)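 Cells kept at 37 °C in 5% CO2 and plated at 4000 per well. Treated with compound for 72 h. Viability read by CellTiter-Glo luminescence. Each compound run in duplicate, data as means ± SD.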

HCT-116 = experiment: Antiproliferative activity against human HCT-116 cells assessed as growth inhibition at 1 uM after 72 hrs by Cell Titer-Glo assay relative to control; assay type: functional; conditions: read-out: GI; method in brief: as §1
[2] = biological target: T1, Serine/threonine-protein kinase PAK 1 (Homo sapiens, UniProt Q13153); experiment: Inhibition of full length recombinant human N-terminal GST/His6-tagged PAK1 expressed in sf9 insect cells using tetra LRRWSLG as substrate preincubated for 20 min followed by [gamma33P]ATP addition and measured after 120 mins by Hotspot assay
[3] = biological target: T1, Serine/threonine-protein kinase PAK 1; experiment: Inhibition of PAK1 (unknown origin)
[4] = biological target: Serine/threonine-protein kinase PAK 4 (Homo sapiens, UniProt O96013); experiment: Inhibition of full length recombinant human N-terminal GST/His6-tagged PAK4 expressed in baculovirus infected sf9 insect cells using tetra LRRWSLG as substrate preincubated for 20 min followed by [gamma33P]ATP addition and measured after 120 mins by Hotspot assay
Homo sapiens = species on record: Homo sapiens; experiment: Selectivity index ratio of IC50 for inhibition of human PAK4 to IC50 for human PAK1
Method in brief: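 Compound tested from 10 µM in 3-fold serial dilutions in the HotSpot radiometric assay, with 20 min preincubation, 10 µM ATP/33P-ATP and 120 min at 25 °C. Filter-binding gives IC50. Selectivity is expressed as the PAK4 IC50 divided by the PAK1 IC50.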

T1 sequence (Q13153 whole entry): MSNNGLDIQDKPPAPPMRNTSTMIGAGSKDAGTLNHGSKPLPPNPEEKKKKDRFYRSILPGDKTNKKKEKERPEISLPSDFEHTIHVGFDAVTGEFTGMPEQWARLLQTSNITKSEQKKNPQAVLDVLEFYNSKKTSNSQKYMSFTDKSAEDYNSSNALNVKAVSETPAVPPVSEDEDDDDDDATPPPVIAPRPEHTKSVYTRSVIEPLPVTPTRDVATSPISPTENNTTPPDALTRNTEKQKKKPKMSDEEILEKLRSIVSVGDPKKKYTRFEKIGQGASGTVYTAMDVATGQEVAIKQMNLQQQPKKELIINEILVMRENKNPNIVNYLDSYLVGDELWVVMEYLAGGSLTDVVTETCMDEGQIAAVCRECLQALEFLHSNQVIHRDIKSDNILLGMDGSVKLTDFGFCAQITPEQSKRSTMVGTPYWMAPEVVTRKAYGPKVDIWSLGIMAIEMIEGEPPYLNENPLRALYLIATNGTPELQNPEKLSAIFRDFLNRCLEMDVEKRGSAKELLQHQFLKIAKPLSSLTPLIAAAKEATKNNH
Serine/threonine-protein kinase PAK 4, sequence (O96013 whole entry): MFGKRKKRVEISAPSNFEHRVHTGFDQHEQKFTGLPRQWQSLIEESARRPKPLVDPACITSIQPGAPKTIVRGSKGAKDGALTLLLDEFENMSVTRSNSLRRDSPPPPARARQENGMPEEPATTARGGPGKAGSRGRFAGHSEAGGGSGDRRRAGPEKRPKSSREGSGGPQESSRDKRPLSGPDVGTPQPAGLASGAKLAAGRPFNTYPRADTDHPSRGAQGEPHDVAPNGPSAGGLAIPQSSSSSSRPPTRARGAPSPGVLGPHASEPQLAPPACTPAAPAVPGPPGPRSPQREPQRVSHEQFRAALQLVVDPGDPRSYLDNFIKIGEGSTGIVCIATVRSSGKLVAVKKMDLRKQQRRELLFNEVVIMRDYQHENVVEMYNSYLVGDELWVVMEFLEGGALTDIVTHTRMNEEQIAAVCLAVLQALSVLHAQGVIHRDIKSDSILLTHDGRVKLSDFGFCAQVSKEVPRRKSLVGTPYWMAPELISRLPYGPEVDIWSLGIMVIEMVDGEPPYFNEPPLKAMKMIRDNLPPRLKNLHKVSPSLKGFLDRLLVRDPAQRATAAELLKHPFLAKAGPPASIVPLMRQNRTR
Voltage-gated inwardly rectifying potassium channel KCNH2, sequence (Q12809 whole entry): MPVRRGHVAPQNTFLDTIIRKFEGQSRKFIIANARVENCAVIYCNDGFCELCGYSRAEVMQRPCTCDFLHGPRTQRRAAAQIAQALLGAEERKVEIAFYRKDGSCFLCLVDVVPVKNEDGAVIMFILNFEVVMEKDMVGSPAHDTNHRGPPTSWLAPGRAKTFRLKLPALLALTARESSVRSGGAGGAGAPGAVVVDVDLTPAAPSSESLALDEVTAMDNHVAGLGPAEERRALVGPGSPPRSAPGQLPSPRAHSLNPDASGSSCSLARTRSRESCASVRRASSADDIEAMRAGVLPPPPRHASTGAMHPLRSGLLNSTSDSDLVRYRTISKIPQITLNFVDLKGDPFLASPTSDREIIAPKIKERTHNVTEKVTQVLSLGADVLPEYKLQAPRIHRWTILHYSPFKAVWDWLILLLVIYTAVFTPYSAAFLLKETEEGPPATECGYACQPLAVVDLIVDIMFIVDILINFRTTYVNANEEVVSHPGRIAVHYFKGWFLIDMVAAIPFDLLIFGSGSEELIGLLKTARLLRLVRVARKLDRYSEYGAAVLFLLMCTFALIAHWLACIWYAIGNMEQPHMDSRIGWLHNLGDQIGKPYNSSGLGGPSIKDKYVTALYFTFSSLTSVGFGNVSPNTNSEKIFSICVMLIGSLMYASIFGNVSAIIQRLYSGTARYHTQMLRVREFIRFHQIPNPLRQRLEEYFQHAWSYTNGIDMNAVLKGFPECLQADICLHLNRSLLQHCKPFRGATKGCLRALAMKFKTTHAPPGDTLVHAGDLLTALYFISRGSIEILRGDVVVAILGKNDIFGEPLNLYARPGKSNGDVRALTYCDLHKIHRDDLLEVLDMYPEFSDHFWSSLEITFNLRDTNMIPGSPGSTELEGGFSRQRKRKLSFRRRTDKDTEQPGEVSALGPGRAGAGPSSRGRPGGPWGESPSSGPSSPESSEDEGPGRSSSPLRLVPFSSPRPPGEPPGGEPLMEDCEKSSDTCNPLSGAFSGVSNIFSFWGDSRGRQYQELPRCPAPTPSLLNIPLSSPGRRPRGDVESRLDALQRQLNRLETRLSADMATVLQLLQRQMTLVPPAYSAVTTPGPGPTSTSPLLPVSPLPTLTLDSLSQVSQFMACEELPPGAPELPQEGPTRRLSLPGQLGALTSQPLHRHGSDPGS

## Cc1nc(Nc2n[nH]c3c2CN(C(=O)N[C@H](CN(C)C)c2ccccc2)C3(C)C)c2sccc2n1 [PF-03758309]
[1]
  pIC50: 4.39
MDA-MB-231
  inhibition of growth at 1 µM: 62.6%
HCT-116
  inhibition of growth at 1 µM: 83.2%

## Cc1cccn(-c2ccc(-c3ccc4c(C(=O)NCC5CCN(C)CC5)n[nH]c4c3)c(Cl)c2)c1=O
[2]
  pIC50: 7.66
MDA-MB-231
  inhibition of growth at 1 µM: 18.4%
HCT-116
  inhibition of growth at 1 µM: 20.1%

## CNC(=O)c1n[nH]c2cc(-c3ccccc3Cl)ccc12
[2]
  pIC50: 5.30
[3]
  pIC50: 5.30

## COCCNC(=O)c1n[nH]c2cc(-c3ccc(-n4cccc(C)c4=O)cc3Cl)ccc12
[2]
  pIC50: 7.15
MDA-MB-231
  inhibition of growth at 1 µM: 3.07%
HCT-116
  inhibition of growth at 1 µM: 10.3%

## O=C(NCC1CC1)c1n[nH]c2cc(-c3ccc(-n4ccccc4=O)cc3Cl)ccc12
[2]
  pIC50: 6.23

## CNC(=O)c1n[nH]c2cc(-c3ccc(-n4ccccc4=O)cc3Cl)ccc12
[2]
  pIC50: 6.48

## Cc1cccn(-c2ccc(-c3ccc4c(C(=O)NC5CCN(C)CC5)n[nH]c4c3)c(Cl)c2)c1=O
[2]
  pIC50: 6.84

## Cc1cccn(-c2ccc(-c3ccc4c(C(=O)NCCO)n[nH]c4c3)c(Cl)c2)c1=O
[2]
  pIC50: 7.18
MDA-MB-231
  inhibition of growth at 1 µM: 17.4%
HCT-116
  inhibition of growth at 1 µM: 19.2%

## Cc1cccc(-c2ccc(-c3ccc4c(C(=O)NCC5CC5)n[nH]c4c3)c(Cl)c2)n1
[2]
  pIC50: 6.64

## CNC(=O)c1n[nH]c2cc(-c3ccc(-n4cccc(C)c4=O)cc3Cl)ccc12
[2]
  pIC50: 7.80
[4]
  pIC50: < 5.00
MDA-MB-231
  inhibition of growth at 1 µM: 13.2%
HCT-116
  inhibition of growth at 1 µM: 17.2%

## CNC(=O)c1n[nH]c2cc(-c3ccc(-c4cncc(C)n4)cc3Cl)ccc12
[2]
  pIC50: 6.80
MDA-MB-231
  inhibition of growth at 1 µM: 15.3%
HCT-116
  inhibition of growth at 1 µM: 11.5%

## Cc1cccn(-c2ccc(-c3ccc4c(C(=O)Nc5ccncc5)n[nH]c4c3)c(Cl)c2)c1=O
[2]
  pIC50: 7.80
MDA-MB-231
  inhibition of growth at 1 µM: 6.59%
HCT-116
  inhibition of growth at 1 µM: 4.41%

## Cc1cccn(-c2ccc(-c3ccc4c(C(=O)NCC5CC5)n[nH]c4c3)c(Cl)c2)c1=O
[2]
  pIC50: 7.47
[4]
  pIC50: < 5.00
MDA-MB-231
  inhibition of growth at 1 µM: 6.87%
HCT-116
  inhibition of growth at 1 µM: 10.8%

## Cc1cncc(-c2ccc(-c3ccc4c(C(=O)NCC5CC5)n[nH]c4c3)c(Cl)c2)n1
[2]
  pIC50: 6.11

## Cc1cccn(-c2ccc(-c3ccc4c(C(=O)N5CCOCC5)n[nH]c4c3)c(Cl)c2)c1=O
[2]
  pIC50: < 5.00

## Cc1cccn(-c2ccc(-c3ccc4c(C(=O)N5CCCC5)n[nH]c4c3)c(Cl)c2)c1=O
[2]
  pIC50: < 5.00

## CCNC(=O)c1n[nH]c2cc(-c3ccc(-n4cccc(C)c4=O)cc3Cl)ccc12
[2]
  pIC50: 7.35
[4]
  pIC50: < 5.00
Homo sapiens
  Ratio IC50: > 200
[1]
  pIC50: 4.04
MDA-MB-231
  inhibition of growth at 1 µM: 10.2%
HCT-116
  inhibition of growth at 1 µM: 9.37%

## Cc1cccn(-c2ccc(-c3ccc4c(C(=O)NCC5CCOCC5)n[nH]c4c3)c(Cl)c2)c1=O
[2]
  pIC50: 7.38
MDA-MB-231
  inhibition of growth at 1 µM: 9.45%
HCT-116
  inhibition of growth at 1 µM: 16.2%

## CNC(=O)c1n[nH]c2cc(-c3ccc(-c4cccc(C)n4)cc3Cl)ccc12
[2]
  pIC50: 7.28
MDA-MB-231
  inhibition of growth at 1 µM: 8.12%
HCT-116
  inhibition of growth at 1 µM: 7.16%

## CN[C@@H]1C[C@H]2O[C@@](C)([C@@H]1OC)n1c3ccccc3c3c4c(c5c6ccccc6n2c5c31)C(=O)NC4
[1]
  pIC50: 4.04

## Cc1cccn(-c2ccc(-c3ccc4c(C(=O)NCc5ccccc5)n[nH]c4c3)c(Cl)c2)c1=O
[2]
  pIC50: 7.04
MDA-MB-231
  inhibition of growth at 1 µM: 9.66%
HCT-116
  inhibition of growth at 1 µM: 13.2%

## Cc1cccn(-c2ccc(-c3ccc4c(C(=O)NCCc5ccncc5)n[nH]c4c3)c(Cl)c2)c1=O
[2]
  pIC50: 7.68
MDA-MB-231
  inhibition of growth at 1 µM: 8.42%
HCT-116
  inhibition of growth at 1 µM: 15.3%

## Cc1cccn(-c2ccc(-c3ccc4c(C(=O)NC5CCOCC5)n[nH]c4c3)c(Cl)c2)c1=O
[2]
  pIC50: 6.13
MDA-MB-231
  inhibition of growth at 1 µM: 19.2%
HCT-116
  inhibition of growth at 1 µM: 7.91%
